According to ChEMBL document CHEMBL1795235, “Quercetin diacylglycoside analogues showing dual inhibition of DNA gyrase and topoisomerase IV as novel antibacterial agents” (J Med Chem, 2011):
Converted amounts (≈) assume the structure as drawn.

Assays:
[1] = test system: Staphylococcus aureus; assay: Antibacterial activity against methicillin-resistant Staphylococcus aureus OM481 after 24 hrs by microdilution method; type: functional; details: OM481, 24 h
Summary of the method: (§1)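 Broth microdilution in Mueller-Hinton broth with 0.85% NaCl, inoculum about 10^5 CFU per 100 μL. Compounds were diluted in water from 25.6 mg/mL stocks to final 2-fold series of 0.062–128 μg/mL. Plates were incubated 24 h at 35 °C. MIC was the lowest concentration at which all triplicate wells were clear, from three independent determinations.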

[2] = test system: Staphylococcus aureus; assay: Antibacterial activity against methicillin-resistant Staphylococcus aureus COL after 24 hrs by microdilution method; type: functional; summary of the method: as §1
[3] = test system: Enterococcus; assay: Antibacterial activity against vancomycin resistant Enterococcus FN-1 after 24 hrs by microdilution method; type: functional; details: FN-1, 24 h; summary of the method: as §1
[4] = test system: Enterococcus; assay: Antibacterial activity against vancomycin resistant Enterococcus NCTC 12201 after 24 hrs by microdilution method; type: functional; details: NCTC 12201, 24 h; summary of the method: as §1
[5] = Inhibition of Escherichia coli DNA topoisomerase 4 subunit ParC/DNA topoisomerase 4 subunit ParE-mediated decatenation of kDNA by densitometry
Summary of the method: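 Purchased E. coli topoIV kit enzyme, one unit with 200 ng kDNA, 37 °C, 30 min. Buffer: 50 mM HEPES-KOH pH 7.6, 5 mM magnesium acetate, 100 mM potassium glutamate, 10 mM DTT, 1 mM ATP, 40% glycerol. Gel on 1.0% agarose in TAE. IC50 of decatenation from densitometry by interpolation equation, at least three determinations.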

[6] = test system: Staphylococcus aureus; assay: Antibacterial activity against methicillin-resistant Staphylococcus aureus OM584 after 24 hrs by microdilution method; type: functional; details: OM584, 24 h; summary of the method: as §1
[7] = test system: Staphylococcus aureus; assay: Antibacterial activity against methicillin-susceptible Staphylococcus aureus 209P after 24 hrs by microdilution method; type: functional; summary of the method: as §1
[8] = test system: Escherichia coli; assay: Antibacterial activity against Escherichia coli K-12 after 24 hrs by microdilution method; type: functional; details: K-12, 24 h
Summary of the method: (§2)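 Broth microdilution in Mueller-Hinton broth with 0.85% NaCl, inoculum about 10^5 CFU per 100 μL. Compounds diluted from 25.6 mg/mL stocks in water to 2-fold series, final 0.062–128 μg/mL. […] Three independent determinations.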

[9] = test system: Staphylococcus aureus; assay: Antibacterial activity against vancomycin-intermediate Staphylococcus aureus Mu50 after 24 hrs by microdilution method; type: functional; details: Mu50, 24 h; summary of the method: as §1
[10] = Inhibition of Staphylococcus aureus DNA Topoisomerase 4-mediated decatenation of kDNA after 30 mins by densitometry
Summary of the method: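 Purchased S. aureus topoIV, one unit with 200 ng kDNA, 37 °C, 30 min. Products resolved on 1.0% agarose in TAE. IC50 of decatenation from densitometry by interpolation equation, at least three determinations.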

[11] = test system: Staphylococcus aureus; assay: Antibacterial activity against methicillin-resistant Staphylococcus aureus N315 after 24 hrs by microdilution method; type: functional; details: N315, 24 h; summary of the method: as §1
[12] = test system: Streptococcus pneumoniae; assay: Antibacterial activity against Streptococcus pneumoniae R6 after 24 hrs by microdilution method; type: functional; details: R6, 24 h; summary of the method: as §2
[13] = test system: Pseudomonas aeruginosa; assay: Antibacterial activity against Pseudomonas aeruginosa PAO1 after 24 hrs by microdilution method; type: functional; details: PAO1, 24 h; summary of the method: as §2
[14] = Inhibition of Escherichia coli DNA gyrase assessed as inhibition of pBR322 supercoiling by densitometry
Summary of the method: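 One unit of E. coli gyrase with 0.5 μg relaxed pBR322 DNA, 37 °C, 30 min. Stopped with sucrose/EDTA dye, run on 1.0% agarose in TAE. IC50 from densitometry via log-interpolation equation.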

[15] = test system: Enterococcus; assay: Ratio MIC for vancomycin to compound for vancomycin-resistant Enterococcus FN-1; type: functional

SMILES | MIC [1] [µg/mL] | MIC [2] [µg/mL] | MIC [3] [µg/mL] | MIC [4] [µg/mL] | IC50 [5] [nM] | MIC [6] [µg/mL] | MIC [7] [µg/mL] | MIC [8] [µg/mL] | MIC [9] [µg/mL] | IC50 [10] [nM] | MIC [11] [µg/mL] | MIC [12] [µg/mL] | MIC [13] [µg/mL] | IC50 [14] [nM] | Ratio [15]
O=C(CCCCc1ccc(F)cc1)OC[C@H]1O[C@@H](Oc2c(-c3ccc(O)c(O)c3)oc3cc(O)cc(O)c3c2=O)[C@H](OC(=O)CCCCc2ccc(F)cc2)[C@@H](O)[C@H]1O | 4 (≈ 4.87 µM) | 16 (≈ 19.5 µM) | 16 (≈ 19.5 µM) | 16 (≈ 19.5 µM) | > 12000 | 4 (≈ 4.87 µM) | 4 (≈ 4.87 µM) | > 128 | 16 (≈ 19.5 µM) | 4050 | 2 (≈ 2.44 µM) | 8 (≈ 9.75 µM) | > 128 | 5020 | –
O=C(OC[C@H]1O[C@@H](Oc2c(-c3ccc(O)c(O)c3)oc3cc(O)cc(O)c3c2=O)[C@H](OC(=O)c2ccc(F)cc2)[C@@H](O)[C@H]1O)c1ccc(F)cc1 | 2 (≈ 2.82 µM) | 8 (≈ 11.3 µM) | 4 (≈ 5.65 µM) | 4 (≈ 5.65 µM) | 11000 | 2 (≈ 2.82 µM) | 4 (≈ 5.65 µM) | > 128 | 2 (≈ 2.82 µM) | 520 | 8 (≈ 11.3 µM) | 4 (≈ 5.65 µM) | > 128 | 380 | –
O=C(CCCc1ccc(F)cc1)OC[C@H]1O[C@@H](Oc2c(-c3ccc(O)c(O)c3)oc3cc(O)cc(O)c3c2=O)[C@H](OC(=O)CCCc2ccc(F)cc2)[C@@H](O)[C@H]1O | 2 (≈ 2.52 µM) | 16 (≈ 20.2 µM) | 8 (≈ 10.1 µM) | 8 (≈ 10.1 µM) | 10700 | 2 (≈ 2.52 µM) | 4 (≈ 5.05 µM) | > 128 | 4 (≈ 5.05 µM) | 2940 | 4 (≈ 5.05 µM) | 4 (≈ 5.05 µM) | > 128 | 2980 | –
O=C(Cc1ccc(F)cc1)OC[C@H]1O[C@@H](Oc2c(-c3ccc(O)c(O)c3)oc3cc(O)cc(O)c3c2=O)[C@H](OC(=O)Cc2ccc(F)cc2)[C@@H](O)[C@H]1O | 1 (≈ 1.36 µM) | 8 (≈ 10.9 µM) | 0.5 (≈ 0.679 µM) | 0.5 (≈ 0.679 µM) | 10200 | 1 (≈ 1.36 µM) | 1 (≈ 1.36 µM) | > 128 | 1 (≈ 1.36 µM) | 460 | 1 (≈ 1.36 µM) | 1 (≈ 1.36 µM) | > 128 | 1050 | –
CC(=O)OC[C@H]1O[C@@H](Oc2cc(O)c3c(=O)c(O[C@@H]4O[C@H](COC(C)=O)[C@H](OC(C)=O)[C@H](OC(C)=O)[C@H]4OC(C)=O)c(-c4ccc(O)c(O)c4)oc3c2)[C@H](OC(C)=O)[C@@H](OC(C)=O)[C@H]1OC(C)=O | 128 (≈ 133 µM) | > 128 | 64 (≈ 66.5 µM) | 64 (≈ 66.5 µM) | – | 128 (≈ 133 µM) | 128 (≈ 133 µM) | > 128 | 128 (≈ 133 µM) | – | 128 (≈ 133 µM) | 128 (≈ 133 µM) | > 128 | – | 2
O=C(CCc1ccc(F)cc1)OC[C@H]1O[C@@H](Oc2c(-c3ccc(O)c(O)c3)oc3cc(O)cc(O)c3c2=O)[C@H](O)[C@@H](O)[C@H]1O | 16 (≈ 26 µM) | 32 (≈ 52.1 µM) | 16 (≈ 26 µM) | 16 (≈ 26 µM) | 11500 | 16 (≈ 26 µM) | 16 (≈ 26 µM) | > 128 | 32 (≈ 52.1 µM) | 2990 | 16 (≈ 26 µM) | 32 (≈ 52.1 µM) | > 128 | 1400 | –
CCOc1ccc(CCC(=O)OC[C@H]2O[C@@H](Oc3c(-c4ccc(O)c(O)c4)oc4cc(O)cc(O)c4c3=O)[C@H](OC(=O)CCc3ccc(OCC)cc3)[C@@H](O)[C@H]2O)cc1 | 4 (≈ 4.9 µM) | 8 (≈ 9.79 µM) | 16 (≈ 19.6 µM) | 16 (≈ 19.6 µM) | > 12000 | 4 (≈ 4.9 µM) | 8 (≈ 9.79 µM) | > 128 | 8 (≈ 9.79 µM) | 2990 | 2 (≈ 2.45 µM) | 8 (≈ 9.79 µM) | > 128 | 5390 | –
